PGC1a Ac signal: raises PGC1a acetylation signal in U2OS cells | U2OS PGC1a acetylation AlphaScreen, overnight | activation, % at 15.6 µM | 0.21% of 350,000 active;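 active means every replicate reaching activation of at least 50%, whatever the mean replicate activation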;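 further: hits raise the AlphaScreen acetylation signal above neutral controls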
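System: flag-PGC1a/GCN5 U2OS cells / Input: 7000 cells/well / Compound: single test concentration per compound / Incubation: overnight compound treatment, 37 °C / Technique: AlphaScreen on lysates with anti-acetyl-lysine antibody, acceptor and donor beads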
Hits are given with their value; 0 = inactive. This excerpt belongs to a sample that is enriched for hits.

SMILES	PGC1a Ac signal
O=C1Nc2cc(S(=O)(=O)N3CCCC3)ccc2N2CCCC12 (configuration not stated)	95
C[N+]1(C)CCC(=C2c3ccccc3CC(=O)c3sccc32)CC1	0
COC(=O)c1ccc(CSc2nc3c(cnn3-c3ccc(Cl)cc3)c(=O)[nH]2)o1	0
CC(C)CC#Cc1ccc2c(c1)O[C@H](CN(C)C)[C@@H](C)CN([C@H](C)CO)S2(=O)=O	59
Cn1c(=O)c2c(ncn2CC(=O)O)n(C)c1=O	0
O=C(O)c1cc(O)c2c(c1)C(=O)c1cccc(O)c1C2=O	0
C[C@H](CO)N1C[C@H](C)[C@@H](CN(C)C(=O)C2CCCCC2)Oc2cc(C#Cc3ccncc3)ccc2S1(=O)=O	0
CC1=CC=CC2=NC(=O)CC(C)(C(=O)N(CC(=O)NC3CCCC3)c3ccccc3C)N12 (configuration not stated)	54.2
Cc1ccc(-c2c(C#N)c(N)n(-c3ccccc3)c(=O)c2C#N)cc1	66
CCC(=O)N(C)C[C@@H]1Oc2ncc(-c3ccc(C(=O)N(C)C)cc3)cc2C(=O)N([C@H](C)CO)C[C@@H]1C	0
COc1ccc(S(=O)(=O)Nc2ccccc2C)cc1C(=O)N1CCOCC1	0
COc1ccc(C2c3[nH]c4ccccc4c3C[C@H]3C(=O)N(c4ccccc4C(=O)N4CCC[C@@H]4C(=O)O)C(=O)N23)cc1 (some centres not stated)	0
O=C(O)C1CCCN1S(=O)(=O)c1ccc(Br)s1 (configuration not stated) (tested in a mixture with another compound)	0
CC(=O)c1coc2c1cc(O)c1ccccc12	63
c1ccc(Sc2ccccn2)cc1	0
O=C(COC(=O)Cc1ccc(S(=O)(=O)N2CCOCC2)s1)NCCc1ccccc1	0
O=C(CSc1nc(NS(=O)(=O)c2ccccc2)cc(=O)[nH]1)Nc1ccc(F)cc1	69.5
Cc1cc(C(=O)Nc2cccc3c2O[C@H](CN(C)C(=O)Nc2ccc4c(c2)OCO4)[C@@H](C)CN([C@H](C)CO)C3=O)n(C)n1	0
NCCCn1c(C(=O)c2cc(Cl)c(N)c(Cl)c2)c2ccc([N+](=O)[O-])cc2[n+]1[O-]	0
COCC(=O)N1C[C@@H](C)[C@@H](OC)CN(C)C(=O)c2ccc(NC(=O)c3cnccn3)cc2OC[C@@H]1C	0
O=C(CCCCCN1C(=O)c2cccc3cccc(c23)C1=O)NCc1cccnc1	494
Cc1ccc(NCC(=O)N/N=C\C(Br)=C\c2ccccc2)cc1	145.3
Cc1ccc(C)n1-c1ccc(-c2nnco2)cc1	0
O=C(c1ccc(F)cc1)N(C(=O)c1ccc(F)cc1)c1ncccn1	0
C[C@H]1CN([C@@H](C)CO)C(=O)CCCn2nncc2CO[C@@H]1CN(C)C(=O)Nc1ccc2c(c1)OCO2	0
SMILES	PGC1a Ac signal
O=C(CC(Nc1ccc(F)cc1)C(=O)O)c1ccccc1 (configuration not stated)	76
Cn1c(O)c(C(C#N)=C2N=c3ccccc3=N2)c2ccccc21	71.7
Cc1ccc(NC(=O)c2ccc([N+](=O)[O-])o2)cc1S(=O)(=O)N1CCOCC1	191
C[C@@H]1CN([C@H](C)CO)C(=O)CCCn2cc(nn2)CO[C@@H]1CN(C)C(=O)Nc1cccc2ccccc12	0
COc1cccc(Cn2c(NCc3cccnc3)nc3c2c(=O)n(C)c(=O)n3C)c1	0
CC(=O)Cc1nsc(NC(=O)c2cccc(F)c2)n1	0
C=C1C(=O)O[C@@H]2[C@H]1[C@@H](OC(=O)/C(C)=C/C)C/C(C)=C\C(=O)/C=C(\C)[C@@H]2O	198
O=C(CSc1ccsc1[N+](=O)[O-])NCCc1ccc(Cl)cc1	68
Cc1ccc(N2C(=O)c3ccccc3NC2C(C)Cc2ccc3c(c2)OCO3)cc1 (configuration not stated)	0
C[C@@H]1CN([C@H](C)CO)C(=O)c2cc(NC(=O)CCCCCC(=O)Nc3ccccc3N)ccc2O[C@H]1CN(C)S(=O)(=O)c1ccc(Cl)cc1	0
COc1ccc(S(=O)(=O)N[C@H]2CC[C@@H](CCNC(=O)c3ccccc3F)O[C@@H]2CO)cc1	0
CN(C)C(=O)C[C@H]1C[C@@H]2c3cc(NC(=O)C4CCOCC4)ccc3O[C@@H]2[C@H](CO)O1	0
CN(C)CC(C(=O)c1ccccc1)c1ccccc1 (configuration not stated)	0
N#Cc1c(C#N)c(O)c2ccccc2c1O	0
CC(C)(C)NS(=O)(=O)c1ccc(CCC(=O)N2CCOCC2)cc1	0
CC(C)c1ccc(NC(=O)CCNS(=O)(=O)c2cccc3nonc23)cc1	53
CC(C)(C)OC(=O)NCCc1nnc(SCc2ccc(Cl)cc2)o1	0
O=C(c1ccc(Cl)cc1)C(Cn1cncn1)C(Sc1ccccc1)c1ccccc1 (configuration not stated)	0
COC(=O)[C@]1(Cc2ccccc2)N=C(c2ccc(OCCCO)cc2)O[C@@H]1c1ccccc1CN=[N+]=[N-]	101
C=C1C(=O)OC2C1CCC(C)=C1C(=O)C3OC3(C)C12 (configuration not stated)	82.5
COC(=O)[C@@]1(Cc2ccccc2CN=[N+]=[N-])N=C(c2ccc(OCCCO)cc2)O[C@H]1c1ccccc1	66
O=C(Nc1ccc(F)cc1)N[C@H]1C=C[C@H](CC(=O)N2CCCCC2)O[C@H]1CO	0
C[C@@H]1CN([C@@H](C)CO)C(=O)c2cc(/C=C/c3ccccc3)cnc2O[C@@H]1CN(C)Cc1cccnc1	0
CCC(=O)N1C[C@H](C)[C@@H](OC)CN(C)C(=O)c2ccc(NC(=O)Nc3ccccc3)cc2OC[C@@H]1C	0
Cc1ccc2nsnc2c1S(=O)(=O)N(Cc1ccco1)Cc1cc2cccc(C)c2[nH]c1=O	0
SMILES	PGC1a Ac signal
CC(=O)c1ccc(N2CCN(c3ccc(S(=O)(=O)NCCCN(C)C)cc3[N+](=O)[O-])CC2)cc1	95
COc1cc(Cn2c(N)c(C#N)c3nc4ccccc4nc32)cc(OC)c1	52
O=C1CN(C(=O)COC(=O)/C=C/c2ccco2)c2ccccc2N1	0
COc1ccccc1-c1ccc(C2[C@@H]3CN(S(=O)(=O)c4ccc(C)cc4)C[C@H]2N3)cc1 (some centres not stated)	95
CC(=O)N(C1=C(N2CCOCC2)C(=O)c2ccccc2C1=O)c1ccc(C(=O)O)cc1	0
O=C(N/N=C/c1ccc([N+](=O)[O-])o1)c1ccc(O)cc1	64.4
NC(=O)C1CCCCc2c1[nH]c1ccc(Cl)cc21 (configuration not stated)	664
Cc1cc2c(c(/C=C/C(=O)c3ccccc3)c1)OC1(C=C2)Oc2ccccc2C(=O)N1C (configuration not stated)	0
CC(C)(C)n1nnnc1CN(Cc1ccc(F)cc1)Cc1ccco1	92
COc1ccc(N=C2SCC(c3ccc(C)cc3)=NN2CCO)cc1	0
Cc1nc2ccccn2c1C(=O)/C=C/c1ccc(F)cc1	0
Cc1ccc(S(=O)(=O)/N=C2\C=C(Nc3ccc(O)cc3)C(=O)c3ccccc32)cc1	0
CC(C)C12CN3CC(C(C)C)(CN(C1)C3c1ccc3c(c1)OCO3)C2=O (configuration not stated)	80
Cc1nc([N+](=O)[O-])c(Br)n1Cc1ccc(Cl)c(Cl)c1	90
C=CC(=O)Nc1cccc(Oc2ccnc(Nc3ccc(N4CCN(C)CC4)cc3)n2)c1	0
COc1ccccc1C#Cc1ccc2c(c1)O[C@@H](CN(C)Cc1cccnc1)[C@H](C)CN([C@H](C)CO)S2(=O)=O	0
O=C(Nc1ccc(F)cc1)c1sc2cc(C(F)(F)F)cnc2c1-c1cccs1	0
C[C@@H]1CN([C@@H](C)CO)C(=O)c2cc(C3=CCCC3)cnc2O[C@@H]1CN(C)C(=O)Nc1cccc(F)c1	131
O=C(c1cc(-c2ccccc2)nc2ccccc12)N1N=C(C(F)F)CC1(O)C(F)F (configuration not stated)	0
O=C(Nc1cccc(F)c1)C1CCN(S(=O)(=O)c2cccc3nonc23)CC1	0

Screening data (PubChem BioAssay)
